High-throughput results deposited in PubChem by The Scripps Research Institute Molecular Screening Center.
MBD2 DNA inh = blocks human MBD2 binding to methylated DNA; Q9UBB5; TR-FRET, MBD2 binding to methylated oligonucleotide; inhibition, % at 4.4 µM; 370,000 compounds, 0.31% hits; AID 686964; in the data active = inhibition above about 13%
LEDGF integ inh = blocks HIV-1 LEDGF/p75-dependent DNA integration; TR-FRET IN-LEDGF/p75 DNA integration, Eu/Cy5; inhibition, % at 3.7 µM; 370,000 compounds, 0.64% hits;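 active = inhibition above the screen-wide mean plus 3 SD, cut at about 13% in these data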;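 note: signal is the Cy5 over europium emission ratio at 671 and 618 nm; 0% = plate median of compound wells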
Rin1-Abl PPI inh = inhibitors of human Rin1-Abl protein interaction. P00519+Q13671. TR-FRET Rin1/Abl binding, biochemical. inhibition, % at 7.35 µM. 360,000 compounds, 0.4% hits; in the data active = inhibition above about 5%, passing the limit was not always enough
UHRF1 binding = blocks human UHRF1 binding to methylated DNA; Q96T88; UHRF1 binding to methylated oligo, TR-FRET; inhibition, % at 4.4 µM; 370,000 compounds, 0.75% hits; AID 687016; in the data active = inhibition above about 21%;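 note: UHRF1 SRA domain binding a hemimethylated CpG hairpin DNA probe; 0% = median of test compound wells and 100% = reference inhibitor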
TDP2 absorb = TDP2 (human) inhibition, absorbance primary screen; 370,000 compounds, 0.34% hits; inhibition, % at 12.8 µM; recombinant TDP2, T5PNP hydrolysis, p-nitrophenol absorbance 415 nm;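 active = inhibition above the mean of all tested compounds plus 3 SD, set per campaign, cut at about 25% in these data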;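 note: 0% = DMSO with enzyme and 100% = buffer with substrate but no TDP2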
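test system = human TDP2 enzyme | input = TDP2 enzyme at 120 nM final | medium = 50 mM Tris-HCl pH 7.5 with Mg2+, KCl, DTT, BSA | also added = T5PNP substrate, 5 mM | times = 2 h at 37 °C | technique = epi absorbance | benchmarks = high control without enzyme, low control DMSO plus TDP2 | replication = each compound tested once, singlicate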
Starred values were filed as active, the others as inactive; . = not tested or not shown; ! = a repeat was not active. The list is not random: actives were taken first. Their share in the collection is about 1.9%.

SMILES	MBD2 DNA inh	LEDGF integ inh	Rin1-Abl PPI inh	UHRF1 binding	TDP2 absorb
COc1ccccc1NS(=O)(=O)c1cccc(C(=O)N2CCCC2)c1	1	-8	0	43*	7
CCC(NC(=O)c1ccc2c(c1)c(C)c(C)n2Cc1ccc(Cl)cc1)c1ccccc1 (configuration not stated)	6	-2	.	1	4
C[C@H]1COc2cc(N3CCSCC3)ccc2S(=O)(=O)N1C	9	2	.	5	-8
COc1ccc(-c2nc3c(C)cc(Br)cn3c2CC2CCCCC2)cc1OC	10	-2	-15	23*	3
CCOC(=O)N1CCN(c2cc(=O)n(-c3ccccc3C)c(=O)[nH]2)CC1	1	0	0	-1	-7
[O-]/C(=C(\C(=S)Nc1cccc2ccccc12)[n+]1ccccc1)c1ccc(OC(F)F)cc1	1	-3	-1	29*	0
COc1ccc(OCC(=O)OC(C)CN2CCOCC2)cc1 (configuration not stated)	-6	-7	-4	-4	-6
CCCCCCC(=O)NC1CCCCN(Cc2cccc(Cl)c2)C1=O (configuration not stated)	0	8	.	-1	-2
COc1ccc(S[C@]2(C(=O)N(C)C)CC(=O)N(C(=O)/C=C/c3ccccc3)[C@@H]2c2ccc(OC)cc2)cc1	2	6	.	-2	4
Cc1ccc(NS(=O)(=O)c2ccc3c(c2)NC(=O)CCS3)c(Br)c1	1	-1	-1	29*	3
CCOC(=O)[C@]12CCCCC/C=C\1N(CCc1ccc(Cl)cc1)C(=O)[C@H]2CC(=O)N1CCOCC1	-4	-2	.	-1	7
Cc1cc(NC(=O)Cn2nc(C(F)(F)F)c3c2CCC3)no1	3	3	-2	1	0
Cc1cccc2sc(N(CCCN(C)C)C(=O)c3ccc(C(=O)c4ccccc4)cc3)nc12	4	-1	3	34*!	3
Cc1cc(C)cc(N(CC(=O)NC2CCC(C)CC2)S(=O)(=O)c2ccccc2)c1 (configuration not stated)	1	-2	.	2	4
COc1ccc(NS(=O)(=O)c2cc(NC(=O)c3ccc(=O)[nH]n3)ccc2N2CCOCC2)cc1	0	-2	3	29*	7
Cc1c(Cl)cccc1NS(=O)(=O)c1ccc2c(c1)C1C=CCC1C(c1ccc(C(=O)O)cc1)N2 (configuration not stated)	.	.	9.2*	.	.
O=C(CCc1nc2ccccc2c(=O)[nH]1)Nc1cc(Cl)ccc1N1CCCC1	3	-5	-3	32*	11
Cc1ccc(OS(=O)(=O)c2cn(C)c(=O)n(C)c2=O)cc1C	1	0	-2	-2	4
COc1ccc(C2=C(c3ccc([N+](=O)[O-])cc3)C(=O)OC2)cc1	-1	-3	-4	1	4
CCCC[C@H](C(=O)N(C)c1cccc(OC)c1)[C@@H](O)c1ccc(C(C)=O)cc1	-3	-3	.	-1	0
COC(=O)c1cccc(COC(=O)c2cccnc2SC)c1	2	-3	-1	34*	3
O=C(CC1C(=O)NCCN1Cc1c(F)cccc1Cl)NCCc1ccccn1 (configuration not stated)	4	-1	-1	26*	9
CC1CCN(C(=O)c2ccc(S(=O)(=O)N3CCCC3)cc2)CC1	2	-4	0	41*	0
O=C(OCn1nnc2ccccc2c1=O)c1ccc(F)c(S(=O)(=O)N2CCOCC2)c1	2	2	0	73*	6
CCCCCCCC(=O)N[C@H]1CC[C@@]23CCCN2C(=O)CCC[C@H]3[C@H]1CCC	5	5	.	-3	0
SMILES	MBD2 DNA inh	LEDGF integ inh	Rin1-Abl PPI inh	UHRF1 binding	TDP2 absorb
CCCC(=O)N(c1ccc(C(=O)O)cc1)c1nc(-c2ccccc2)c(C)s1	13	3	3	41*	4
COC(=O)[C@H]1C[C@@]2(N3CCCCC3)c3ccccc3N[C@H]2N1S(=O)(=O)c1ccc(C)cc1	3	-3	.	0	7
COc1ccc(-n2c(SCC(=O)Nc3ccc(OCc4ccccc4)cc3)nnc2-c2ccc(C)cc2)cc1	-1	3	.	-1	2
COc1ccc(-n2cc(COC(=O)NCCc3ccccc3)nn2)cc1	1	2	.	1	7
C=C[C@H]1CN2CC[C@H]1C[C@@H]2[C@@H](O)c1ccnc2ccc(OC)cc12	4	0	0	42*!	2
CNC(=O)[C@@H](NC(=O)[C@H](CC(C)C)[C@H](O)C(=O)NO)C(C)(C)C	1	-1	.	1	1
COCc1cc(N2CCN(C(=O)OC(C)(C)C)C[C@H]2C)ccc1N1CCS(=O)(=O)CC1	-1	0	.	-1	-2
